Data published in ChEMBL document CHEMBL2029271, “Design and synthesis of cannabinoid receptor 1 antagonists for peripheral selectivity” (J Med Chem, 2012).
pKi: −log10 of the molar value.

Key:
Homo sapiens = organism: Homo sapiens; test: Selectivity ratio of Ki for CB2 receptor to Ki for human CB1 receptor
Cannabinoid receptor 1 [1] = molecular target: T1, Cannabinoid receptor 1 (Homo sapiens, UniProt P21554); test: biochemical; format: cell-based, CHO-K1
Cannabinoid receptor 1 [2] = molecular target: T1, Cannabinoid receptor 1; details: CHO-K1
Cannabinoid receptor 2 = Cannabinoid receptor 2 (Homo sapiens, UniProt P34972); test: Displacement of [3H]CP55940 from CB2 receptor expressed in CHO-K1 cells; format: cell-based
Sequence of Cannabinoid receptor 2 (P34972 whole entry): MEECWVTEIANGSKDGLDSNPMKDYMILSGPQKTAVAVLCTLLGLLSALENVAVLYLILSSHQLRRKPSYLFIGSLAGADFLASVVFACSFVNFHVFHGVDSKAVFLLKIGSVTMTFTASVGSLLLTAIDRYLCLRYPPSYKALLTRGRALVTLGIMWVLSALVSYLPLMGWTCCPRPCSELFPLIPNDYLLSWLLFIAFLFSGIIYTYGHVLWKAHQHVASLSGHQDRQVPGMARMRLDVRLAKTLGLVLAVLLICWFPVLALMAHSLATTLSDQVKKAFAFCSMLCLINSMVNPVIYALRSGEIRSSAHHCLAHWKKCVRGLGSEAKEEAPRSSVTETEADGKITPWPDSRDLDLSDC

MDCK = test: Permeability from apical to basal side of MDCK cells expressing human mdr1 gene; format: ADME, cell-based, Canis lupus familiaris; details: dog
Procedure, shortened: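 MDCK-mdr1 cells grown 4 days to confluence on Transwell-type filters in DMEM/F12 with 10% FBS and antibiotics. Compound added apically at 3.16 μM in HBSS with 25 mM D-glucose, HEPES-buffered to pH 7.4; 1 hr at 37°C. Apical and basal samples collected and analysed by LC-MS/MS (MRM).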

Plasma = test: Metabolic stability in human plasma assessed as compound remaining at 10 uM preincubated for 5 mins measured after 60 mins; format: ADME, cell-free; details: 1 h
Procedure, shortened: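 Human plasma, 1 ml per sample at 37°C, 5 min pre-incubation, then compound at 10 μM final, sampled at 0, 30 and 60 min. Reactions stopped with acetonitrile; LC-MS/MS (MRM) quantitation with standards in blank matrix; % parent remaining at 60 min.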

[3] = Metabolic stability in human hepatic S9 fraction assessed as compound remaining at 10 uM after 120 mins; format: ADME, Liver; details: s9, 2 h
Procedure, shortened: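 Human hepatic S9 (1 mg/ml) with 10 μM final compound in 50 mM potassium phosphate pH 7.4, 3 mM MgCl2, NADPH regenerating system (NADP 1 mM, glucose-6-phosphate 5 mM, G6PDH 1 unit/ml). Triplicates sampled at 0, 15, 30, 60, 120 min; stopped with 3 volumes acetonitrile; LC-MS/MS (MRM) against matrix standard curves; % parent remaining at 120 min.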
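For Ke in this document: antagonism measured as blockade of CP55940-evoked intracellular Ca2+ rise, read fluorometrically, in cells additionally carrying Galphaq16.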

T1 sequence (P21554 whole entry): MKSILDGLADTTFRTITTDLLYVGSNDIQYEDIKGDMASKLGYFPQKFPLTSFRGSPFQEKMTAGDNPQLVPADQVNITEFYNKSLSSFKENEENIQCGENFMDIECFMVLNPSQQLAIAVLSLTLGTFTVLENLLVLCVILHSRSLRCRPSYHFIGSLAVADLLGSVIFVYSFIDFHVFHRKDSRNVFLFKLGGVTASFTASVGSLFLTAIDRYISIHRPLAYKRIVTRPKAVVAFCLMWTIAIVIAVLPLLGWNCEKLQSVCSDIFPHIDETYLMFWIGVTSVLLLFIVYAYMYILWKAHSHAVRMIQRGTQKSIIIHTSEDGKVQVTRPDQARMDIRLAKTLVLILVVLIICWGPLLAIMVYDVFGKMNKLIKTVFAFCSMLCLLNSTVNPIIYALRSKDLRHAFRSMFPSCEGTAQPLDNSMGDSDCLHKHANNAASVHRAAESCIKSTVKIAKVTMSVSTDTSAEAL

SMILES | Ratio Ki (Homo sapiens) | pKi (Cannabinoid receptor 1 [1]) | Ke (Cannabinoid receptor 1 [2]) [nM] | pKi (Cannabinoid receptor 2) | permeability (MDCK) [%] | Stability (Plasma) [%] | Stability [3] [%]
CC(=O)N1CCC[C@H](NC(=O)c2nn(-c3ccc(Cl)cc3Cl)c(-c3ccc(Cl)cc3)c2C)C1 | 111 | 7.41 | 86 | 5.36 | 14 |  | 
CCNC(=O)NCC1CCC(CNC(=O)c2nn(-c3ccc(Cl)cc3Cl)c(-c3ccc(Cl)cc3)c2C)CC1 (configuration not stated) |  |  | 135 |  |  |  | 
Cc1c(C(=O)N[C@@H]2CCCN(C(=O)NC(C)C)C2)nn(-c2ccc(Cl)cc2Cl)c1-c1ccc(Cl)cc1 | 43 | 7.01 | 31.3 | 5.38 |  |  | 
Cc1c(C(=O)N[C@@H]2CCCN(C(=O)NC(C)(C)C)C2)nn(-c2ccc(Cl)cc2Cl)c1-c1ccc(Cl)cc1 |  |  | 268 |  |  |  | 
CCCCNC(=O)NCC1CCC(CNC(=O)c2nn(-c3ccc(Cl)cc3Cl)c(-c3ccc(Cl)cc3)c2C)CC1 (configuration not stated) |  |  | 274 |  |  |  | 
Cc1c(C(=O)N[C@H]2CCCN(C(=O)NC(C)(C)C)C2)nn(-c2ccc(Cl)cc2Cl)c1-c1ccc(Cl)cc1 |  |  | 206 |  |  |  | 
Cc1c(C(=O)N2CCC(NC(=O)Nc3ccc(N(C)C)cc3)(c3ccccc3)CC2)nn(-c2ccc(Cl)cc2Cl)c1-c1ccc(Cl)cc1 | 11 | 5.83 | 264 | 4.79 |  |  | 
CCCNC(=O)NC1(c2ccccc2)CCN(C(=O)c2nn(-c3ccc(Cl)cc3Cl)c(-c3ccc(Cl)cc3)c2C)CC1 | 39 |  | 0.4 |  |  |  | 
Cc1c(C(=O)NC2CCN(C(N)=O)CC2)nn(-c2ccc(Cl)cc2Cl)c1-c1ccc(Cl)cc1 |  |  | 4100 |  |  |  | 
CCCCNC(=O)N1CCC(NC(=O)c2nn(-c3ccc(Cl)cc3Cl)c(-c3ccc(Cl)cc3)c2C)CC1 | 47 | 6.73 | 78.1 | 5.06 |  |  | 
Cc1c(C(=O)N[C@@H]2CCCNC2)nn(-c2ccc(Cl)cc2Cl)c1-c1ccc(Cl)cc1 |  |  | 1170 |  |  |  | 
CCCCNC(=O)N1CCC[C@H](NC(=O)c2nn(-c3ccc(Cl)cc3Cl)c(-c3ccc(Cl)cc3)c2C)C1 |  |  | 230 |  |  |  | 
Cc1c(C(=O)NCC2CCC(CNC(=O)NC(C)(C)C)CC2)nn(-c2ccc(Cl)cc2Cl)c1-c1ccc(Cl)cc1 (configuration not stated) |  |  | 150 |  |  |  | 
Cc1c(C(=O)NC2CCN(C(=O)NC(C)C)CC2)nn(-c2ccc(Cl)cc2Cl)c1-c1ccc(Cl)cc1 | 114 | 7.07 | 16.7 | 5.01 | 14 |  | 
CCNC(=O)N1CCC(NC(=O)c2nn(-c3ccc(Cl)cc3Cl)c(-c3ccc(Cl)cc3)c2C)CC1 | 35 | 6.78 | 20.5 | 5.24 |  |  | 
CCCCNC(=O)N1CCC[C@@H](NC(=O)c2nn(-c3ccc(Cl)cc3Cl)c(-c3ccc(Cl)cc3)c2C)C1 | 24 | 6.90 | 118 | 5.52 |  |  | 
Cc1c(C(=O)N[C@H]2CCCN(C(=O)NC(C)C)C2)nn(-c2ccc(Cl)cc2Cl)c1-c1ccc(Cl)cc1 |  |  | 265 |  |  |  | 
Cc1c(C(=O)N[C@@H]2CCCN(C(=O)OC(C)(C)C)C2)nn(-c2ccc(Cl)cc2Cl)c1-c1ccc(Cl)cc1 | 302 | 7.65 | 52 | 5.17 | < 1 |  | 
Cc1c(C(=O)N[C@H]2CCCN(S(C)(=O)=O)C2)nn(-c2ccc(Cl)cc2Cl)c1-c1ccc(Cl)cc1 | 140 | 7.11 | 62 | 4.96 | < 1 |  | 
CC(=O)NC1(c2ccccc2)CCN(C(=O)c2nn(-c3ccc(Cl)cc3Cl)c(-c3ccc(Cl)cc3)c2C)CC1 | 3.4 |  | 201 |  |  |  | 
CCCCNC(=O)NC1(c2ccccc2)CCN(C(=O)c2nn(-c3ccc(Cl)cc3Cl)c(-c3ccc(Cl)cc3)c2C)CC1 | 178 |  | 0.4 |  | < 1 |  | 
Cc1c(C(=O)N2CCC(N)(c3ccccc3)CC2)nn(-c2ccc(Cl)cc2Cl)c1-c1ccc(Cl)cc1 | 10.8 |  | 485 |  |  |  | 
Cc1c(C(=O)N2CCC(NC(=O)Nc3ccc(F)cc3)(c3ccccc3)CC2)nn(-c2ccc(Cl)cc2Cl)c1-c1ccc(Cl)cc1 | 33 | 6.21 | 89 | 4.70 |  |  | 
Cc1c(C(=O)N2CCC(NS(C)(=O)=O)(c3ccccc3)CC2)nn(-c2ccc(Cl)cc2Cl)c1-c1ccc(Cl)cc1 | 5.6 |  | 3.5 |  | 3 |  | 
CCOC(=O)N1CCC[C@@H](NC(=O)c2nn(-c3ccc(Cl)cc3Cl)c(-c3ccc(Cl)cc3)c2C)C1 | 143 | 7.76 | 10.4 | 5.60 | < 1 |  | 
CCCNC(=O)N1CCC[C@@H](NC(=O)c2nn(-c3ccc(Cl)cc3Cl)c(-c3ccc(Cl)cc3)c2C)C1 | 23 | 6.87 | 27 | 5.51 |  |  | 
Cc1c(C(=O)NC2CCN(S(C)(=O)=O)CC2)nn(-c2ccc(Cl)cc2Cl)c1-c1ccc(Cl)cc1 |  |  | 269 |  |  |  | 

SMILES | Ratio Ki (Homo sapiens) | pKi (Cannabinoid receptor 1 [1]) | Ke (Cannabinoid receptor 1 [2]) [nM] | pKi (Cannabinoid receptor 2) | permeability (MDCK) [%] | Stability (Plasma) [%] | Stability [3] [%]
CCOC(=O)N1CCC[C@H](NC(=O)c2nn(-c3ccc(Cl)cc3Cl)c(-c3ccc(Cl)cc3)c2C)C1 | 83 | 7.18 | 75 | 5.27 | < 1 |  | 
CCNC(=O)NC1(c2ccccc2)CCN(C(=O)c2nn(-c3ccc(Cl)cc3Cl)c(-c3ccc(Cl)cc3)c2C)CC1 | 12 |  | 10.8 |  |  |  | 
Cc1c(C(=O)N2CCC(NC(=O)NC3CCCCC3)(c3ccccc3)CC2)nn(-c2ccc(Cl)cc2Cl)c1-c1ccc(Cl)cc1 | 25 |  | 12 | 4.70 |  |  | 
CCCNC(=O)N1CCC[C@H](NC(=O)c2nn(-c3ccc(Cl)cc3Cl)c(-c3ccc(Cl)cc3)c2C)C1 | 29 | 6.57 | 70 | 5.11 |  |  | 
Cc1c(C(=O)N2CCC(C(=O)O)(c3ccccc3)CC2)nn(-c2ccc(Cl)cc2Cl)c1-c1ccc(Cl)cc1 |  |  | 1170 |  |  |  | 
Cc1c(C(=O)NC2CCNCC2)nn(-c2ccc(Cl)cc2Cl)c1-c1ccc(Cl)cc1 |  |  | 5120 |  |  |  | 
Cc1c(C(=O)NCC2CCC(CNS(C)(=O)=O)CC2)nn(-c2ccc(Cl)cc2Cl)c1-c1ccc(Cl)cc1 (configuration not stated) |  |  |  |  |  | > 90 | 37
CC(=O)N1CCC(NC(=O)c2nn(-c3ccc(Cl)cc3Cl)c(-c3ccc(Cl)cc3)c2C)CC1 | 34.2 | 7.19 | 195 | 5.65 |  |  | 
Cc1c(C(=O)N[C@@H]2CCCN(S(C)(=O)=O)C2)nn(-c2ccc(Cl)cc2Cl)c1-c1ccc(Cl)cc1 | 106 | 7.93 | 7 | 5.90 | < 1 |  | 
CC(=O)N1CCC[C@@H](NC(=O)c2nn(-c3ccc(Cl)cc3Cl)c(-c3ccc(Cl)cc3)c2C)C1 |  |  | 530 |  |  |  | 
Cc1c(C(=O)N[C@H]2CCCNC2)nn(-c2ccc(Cl)cc2Cl)c1-c1ccc(Cl)cc1 |  |  | 1880 |  |  |  | 
CCCCCCNC(=O)NC1(c2ccccc2)CCN(C(=O)c2nn(-c3ccc(Cl)cc3Cl)c(-c3ccc(Cl)cc3)c2C)CC1 | 62 |  | 0.5 |  | < 1 |  | 
Cc1c(C(=O)N[C@H]2CCCN(C(=O)OC(C)(C)C)C2)nn(-c2ccc(Cl)cc2Cl)c1-c1ccc(Cl)cc1 |  |  | 842 |  |  |  | 
Cc1c(C(=O)NCC2CCC(CNC(=O)NC(C)C)CC2)nn(-c2ccc(Cl)cc2Cl)c1-c1ccc(Cl)cc1 (configuration not stated) |  |  | 351 |  |  |  | 
Cc1c(C(=O)NCC2CCC(CNS(N)(=O)=O)CC2)nn(-c2ccc(Cl)cc2Cl)c1-c1ccc(Cl)cc1 (configuration not stated) |  |  |  |  |  | > 90 | 62
Cc1c(C(=O)NC2CCN(S(N)(=O)=O)CC2)nn(-c2ccc(Cl)cc2Cl)c1-c1ccc(Cl)cc1 |  |  | 592 |  |  |  | 
CCCNC(=O)N1CCC(NC(=O)c2nn(-c3ccc(Cl)cc3Cl)c(-c3ccc(Cl)cc3)c2C)CC1 | 46 | 6.74 | 66.5 | 5.07 |  |  | 
CCNC1(C(N)=O)CCN(c2ncnc3c2nc(-c2ccccc2Cl)n3-c2ccc(Cl)cc2)CC1 [OTENABANT] |  |  |  |  | 90 |  | 
CCOC(=O)N1CCC(NC(=O)c2nn(-c3ccc(Cl)cc3Cl)c(-c3ccc(Cl)cc3)c2C)CC1 | 326 | 8.04 | 3 | 5.52 | < 1 |  | 
Cc1c(C(=O)N2CCC(NC(=O)NC(C)C)(c3ccccc3)CC2)nn(-c2ccc(Cl)cc2Cl)c1-c1ccc(Cl)cc1 | 364 |  | 0.7 |  |  |  | 
Cc1c(C(=O)NN2CCCCC2)nn(-c2ccc(Cl)cc2Cl)c1-c1ccc(Cl)cc1 [RIMONABANT] |  |  |  |  |  | > 90 | 47
CCNC1(C(N)=O)CCN(C(=O)c2nn(-c3ccc(Cl)cc3Cl)c(-c3ccc(Cl)cc3)c2C)CC1 | 28.3 |  | 91 |  |  |  | 
CCNC(=O)N1CCC[C@@H](NC(=O)c2nn(-c3ccc(Cl)cc3Cl)c(-c3ccc(Cl)cc3)c2C)C1 |  |  | 171 |  |  |  | 
CCCNC(=O)NCC1CCC(CNC(=O)c2nn(-c3ccc(Cl)cc3Cl)c(-c3ccc(Cl)cc3)c2C)CC1 (configuration not stated) |  |  | 486 |  |  |  | 
CCNC(=O)N1CCC[C@H](NC(=O)c2nn(-c3ccc(Cl)cc3Cl)c(-c3ccc(Cl)cc3)c2C)C1 |  |  | 280 |  |  |  | 
Cc1c(C(=O)N2CCC(NC(=O)Nc3ccc(C#N)cc3)(c3ccccc3)CC2)nn(-c2ccc(Cl)cc2Cl)c1-c1ccc(Cl)cc1 |  |  | > 10000 |  |  |  | 
